Assay results reported in ChEMBL document CHEMBL1137344, “Flavonoid dimers as bivalent modulators for P-glycoprotein-based multidrug resistance: synthetic apigenin homodimers linked with defined-length poly(ethylene glycol) spacers increase drug retention and enhance chemosensitivity in resistant cancer cells” (J Med Chem, 2006).
Calls of active or inactive are those of the source. The calls are words filed in the database; no cut-off is given here.

Legend:
P388/ADR [1] = assay: Antiproliferative activity against adriamycin resistant P388 cells in presence of 5 uM 1,13-bis[4'-((5,7-dihydroxy)-4H-chromen-4-on-2-yl)phenyl]-1,4,7,10,13-pentaoxatridecane by ELISA; format: functional, cell-based; settings: Mus musculus
Summary of the method: (§1)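 P388/ADR cells seeded 5000/well in RPMI 1640 with 10% FBS, given drug concentration series with or without 5 µM modulator for 3 days. MTS/PMS added for 2 h at 37 °C, absorbance at 490 nm. IC50 from dose-response curves versus 0.05% DMSO controls. RF = IC50 without modulator / IC50 with modulator.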

MDA-MB-435 [2] = assay: Antiproliferative activity against multidrug resistant MDA435/LCC6 cells in presence of 5 uM 1,13-bis[4'-((5,7-dihydroxy)-4H-chromen-4-on-2-yl)phenyl]-1,4,7,10,13-pentaoxatridecane by ELISA; format: functional, cell-based; settings: Homo sapiens
Summary of the method: (§2)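 Resistant breast cells seeded 2000/well, allowed 24 h attachment, then exposed to anticancer-drug concentration series with or without 5 µM modulator for 4 days. MTS/PMS read at 490 nm after 2 h. IC50 from dose-response curves relative to 0.05% DMSO controls. RF = IC50 without modulator divided by IC50 with modulator.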

P388 [3] = assay: Antiproliferative activity against P388 cells by ELISA; format: functional, cell-based; settings: Mus musculus
Summary of the method: (§3)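 MTS/PMS proliferation assay: cells seeded 5000/well in RPMI 1640 with 10% FBS and penicillin/streptomycin at 37 °C, 5% CO2. Drug series added and cells grown 3 days. MTS/PMS added for 2 h at 37 °C, absorbance read at 490 nm. Survival relative to DMSO (0.05%) controls; IC50 from dose-response curves, at least triplicate.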

MDA-MB-435 [4] = assay: Antiproliferative activity against multidrug resistant MDA435/LCC6 cells by ELISA; format: functional, cell-based; settings: Homo sapiens
Summary of the method: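 MTS/PMS proliferation assay: cells seeded 2000/well, drugs added after 24 h attachment, growth 4 days in DMEM with 10% FBS at 37 °C, 5% CO2. MTS/PMS added for 2 h, absorbance read at 490 nm. Survival is taken relative to DMSO (0.05%) controls. IC50 is read from dose-response curves, at least triplicate, repeated twice.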

P388/ADR [5] = assay: Antiproliferative activity against adriamycin resistant P388 cells by ELISA; format: functional, cell-based; settings: Mus musculus; summary of the method: as §3
MDA-MB-435 [6] = assay: Relative fold, IC50 in absence to presence of verapamil in multidrug resistant MDA435/LCC6 cells; format: functional, Homo sapiens; summary of the method: as §2
MDA-MB-435 [7] = assay: Antiproliferative activity against multidrug resistant MDA435/LCC6 cells in presence of 5 uM verapamil by ELISA; format: functional, cell-based; settings: Homo sapiens; summary of the method: as §2
P388 [8] = assay: Relative fold, IC50 in absence to presence of 1,13-bis[4'-((5,7-dihydroxy)-4H-chromen-4-on-2-yl)phenyl]-1,4,7,10,13-pentaoxatridecane in multidrug resistant P388 cells; format: functional, Mus musculus; summary of the method: as §1
MDA-MB-435 [9] = assay: Antiproliferative activity against MDA435/LCC6 cells by ELISA; format: functional, cell-based; settings: Homo sapiens
MDA-MB-435 [10] = assay: Relative fold, IC50 in absence to presence of 1,13-bis[4'-((5,7-dihydroxy)-4H-chromen-4-on-2-yl)phenyl]-1,4,7,10,13-pentaoxatridecane in multidrug resistant MDA435/LCC6 cells; format: functional, Homo sapiens; summary of the method: as §2
MDA-MB-435 [11] = assay: Effect on P-gp-mediated drug efflux in multidrug resistant MDA435/LCC6 cells assessed as relative fold in intracellular DOX accumulation at 10 uM; format: functional, Homo sapiens
Summary of the method: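 Resistant MDA435/LCC6 cells grown to confluence, preincubated 30 min at 37 °C in fresh DMEM with modulator (0–20 µM), then DOX added (final 20 µM) for 2 h at 37 °C. Cells trypsinized, washed in cold PBS, lysed in 0.3 N HCl/50% ethanol, sonicated, centrifuged. Supernatant fluorescence read at ex 470/em 585 nm. Mean ± SD of three independent experiments.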

MDA-MB-435 [12] = assay: Reversal potency of vinblastine resistance in multidrug resistant MDA435/LCC6 cells by MTS assay; format: functional; settings: Homo sapiens, in the assay text read “doxorubicin” for “vinblastine”
MDA-MB-435 [13] = assay: Reversal of vinblastine resistance in multidrug resistant MDA435/LCC6 cells by MTS assay; format: functional, cell-based; settings: Homo sapiens
Summary of the method: (§4)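 Resistant MDA435/LCC6 cells, 4-day MTS assay of paclitaxel or vinblastine dose-response with dimers at 5 µM or monomers at 10 µM. Verapamil 5 µM as positive control, DMSO 0.05% as solvent control. IC50 from curves, triplicate, some repeated three times and averaged.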

MDA-MB-435 [14] = assay: Reversal of paclitaxel resistance in multidrug resistant MDA435/LCC6 cells by MTS assay; format: functional, cell-based; settings: Homo sapiens; summary of the method: as §4
MDA-MB-435 [15] = assay: Cytotoxicity against MDA435/LCC6 cells at 5 uM; format: functional, cell-based; settings: Homo sapiens
P388/ADR [16] = assay: Reversal of DOX resistance in P388 ADR cells by MTS assay at 5 uM; format: functional, cell-based; settings: Mus musculus
Summary of the method: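 P388/ADR cells: 3-day MTS assay of DOX dose-response with modulator at 5 µM, or 10 µM for monomers. Verapamil 5 µM and 0.05% DMSO as controls. IC50 from curves, triplicate points, mean ± SD of three independent experiments.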

MDA-MB-435 [17] = assay: Reversal of DOX resistance in multidrug resistant MDA435/LCC6 cells by MTS assay at 10 uM; format: functional, cell-based; settings: Homo sapiens
Summary of the method: (§5)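 MDA435/LCC6 MDR cells in DMEM with 10% FBS, 2000 cells/well, allowed to attach for 24 h. Anticancer drug was added in serial concentrations with or without modulator (dimers 5 µM, monomers 10 µM; 0.05% DMSO solvent control), then grown for 4 days at 37 °C, 5% CO2. MTS/PMS was added for 2 h and A490 read. Survival was taken relative to DMSO controls; IC60 for DOX, IC50 for the others; triplicate.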

MDA-MB-435 [18] = assay: Reversal of vinblastine resistance in multidrug resistant MDA435/LCC6 cells by MTS assay at 10 uM; format: functional, cell-based; settings: Homo sapiens; summary of the method: as §5
MDA-MB-435 [19] = assay: Cytotoxicity against MDA435/LCC6 cells at 10 uM; format: functional, cell-based; settings: Homo sapiens

Structure (SMILES)	IC50 (P388/ADR [1])	IC50 (MDA-MB-435 [2])	IC50 (P388 [3])	IC50 (MDA-MB-435 [4])	IC50 (P388/ADR [5])	Ratio IC50 (P388 [8])	IC50 (MDA-MB-435 [9])	Ratio IC50 (MDA-MB-435 [10])	Activity (MDA-MB-435 [15])	Activity (P388/ADR [16])	other results
COc1cccc2c1C(=O)c1c(O)c3c(c(O)c1C2=O)C[C@@](O)(C(=O)CO)C[C@@H]3O[C@H]1C[C@H](N)[C@H](O)[C@H](C)O1 [DOXORUBICIN]	123 nM	550 nM	22 nM	4690 nM	1740 nM	14	300 nM	9	–	–	Ratio IC50 (MDA-MB-435 [6]): 16; IC50 (MDA-MB-435 [7]): 300 nM
O=c1cc(-c2ccc(OCCOCCOc3ccc(-c4cc(=O)c5c(O)cc(O)cc5o4)cc3)cc2)oc2cc(O)cc(O)c12	–	–	–	–	–	–	–	–	inactive	–	Activity (MDA-MB-435 [11]): 4.5; IC60 (MDA-MB-435 [12]): 1300 nM; IC50 (MDA-MB-435 [13]): 0.61 nM; IC50 (MDA-MB-435 [14]): 19.9 nM
O=C1c2c(O)ccc(O)c2C(=O)c2c(NCCNCCO)ccc(NCCNCCO)c21 [MITOXANTRONE]	194 nM	646 nM	4.3 nM	1440 nM	395 nM	2	0.35 nM	2.2	–	–	–
CC(=O)O[C@H]1C(=O)[C@@]2(C)[C@H]([C@H](OC(=O)c3ccccc3)[C@]3(O)C[C@H](OC(=O)[C@H](O)[C@@H](NC(=O)c4ccccc4)c4ccccc4)C(C)=C1C3(C)C)[C@]1(OC(C)=O)CO[C@@H]1C[C@@H]2O [PACLITAXEL]	30 nM	4.8 nM	22 nM	105 nM	1640 nM	55	2.9 nM	22	–	–	Ratio IC50 (MDA-MB-435 [6]): 20; IC50 (MDA-MB-435 [7]): 5.2 nM
O=c1cc(-c2ccc(OCCOCCOCCOCCOCCOCCOCCOCCOCCOc3ccc(-c4cc(=O)c5c(O)cc(O)cc5o4)cc3)cc2)oc2cc(O)cc(O)c12	–	–	–	–	–	–	–	–	inactive	inactive	–
O=c1cc(-c2ccc(OCCOCCOCCOCCOCCOCCOCCOc3ccc(-c4cc(=O)c5c(O)cc(O)cc5o4)cc3)cc2)oc2cc(O)cc(O)c12	–	–	–	–	–	–	–	–	inactive	inactive	–
COc1ccc(CCN(C)CCCC(C#N)(c2ccc(OC)c(OC)c2)C(C)C)cc1OC (stereo not drawn) [VERAPAMIL]	–	–	–	–	–	–	–	–	–	–	IC50 (MDA-MB-435 [13]): 0.25 nM; EC50 (MDA-MB-435 [14]): 700 nM; IC50 (MDA-MB-435 [14]): 5.2 nM
O=c1cc(-c2ccc(OCCOCCOCCOCCOCCOc3ccc(-c4cc(=O)c5c(O)cc(O)cc5o4)cc3)cc2)oc2cc(O)cc(O)c12	–	–	–	–	–	–	–	–	inactive	inactive	–
CC[C@]1(O)C[C@@H]2CN(CCc3c([nH]c4ccccc34)[C@@](C(=O)OC)(c3cc4c(cc3OC)N(C)[C@H]3[C@@](O)(C(=O)OC)[C@H](OC(C)=O)[C@]5(CC)C=CCN6CC[C@]43[C@@H]65)C2)C1 [VINBLASTINE]	4.3 nM	0.42 nM	4.1 nM	4.4 nM	95 nM	22	0.34 nM	10	–	–	Ratio IC50 (MDA-MB-435 [6]): 15; IC50 (MDA-MB-435 [7]): 0.29 nM
O=c1cc(-c2ccc(OCCOCCOCCOCCOCCOCCOCCOCCOc3ccc(-c4cc(=O)c5c(O)cc(O)cc5o4)cc3)cc2)oc2cc(O)cc(O)c12	–	–	–	–	–	–	–	–	inactive	inactive	–
O=c1cc(-c2ccc(OCCOCCOCCOCCO)cc2)oc2cc(O)cc(O)c12	–	–	–	–	–	–	–	–	–	–	Activity (MDA-MB-435 [17]): inactive; Activity (MDA-MB-435 [18]): inactive; EC50 (MDA-MB-435 [14]): > 10000 nM; Activity (MDA-MB-435 [19]): inactive
O=c1cc(-c2ccc(OCCOCCOCCOc3ccc(-c4cc(=O)c5c(O)cc(O)cc5o4)cc3)cc2)oc2cc(O)cc(O)c12	–	–	–	–	–	–	–	–	inactive	–	Activity (MDA-MB-435 [11]): 4; IC60 (MDA-MB-435 [12]): 1300 nM; IC50 (MDA-MB-435 [13]): 0.87 nM; IC50 (MDA-MB-435 [14]): 21.5 nM
O=c1cc(-c2ccc(OCCOCCOCCO)cc2)oc2cc(O)cc(O)c12	–	–	–	–	–	–	–	–	–	–	Activity (MDA-MB-435 [17]): inactive; Activity (MDA-MB-435 [18]): inactive; Activity (MDA-MB-435 [19]): inactive
CC[C@]1(O)C[C@H]2CN(CCc3c([nH]c4ccccc34)[C@@](C(=O)OC)(c3cc4c(cc3OC)N(C=O)[C@H]3[C@@](O)(C(=O)OC)[C@H](OC(C)=O)[C@]5(CC)C=CCN6CC[C@]43[C@@H]65)C2)C1 [VINCRISTINE]	4.5 nM	0.63 nM	2.2 nM	26 nM	299 nM	66	0.29 nM	41	–	–	–
O=c1cc(-c2ccc(OCCOc3ccc(-c4cc(=O)c5c(O)cc(O)cc5o4)cc3)cc2)oc2cc(O)cc(O)c12	–	–	–	–	–	–	–	–	inactive	inactive	–
O=c1cc(-c2ccc(OCCOCCOCCOCCOCCOCCOc3ccc(-c4cc(=O)c5c(O)cc(O)cc5o4)cc3)cc2)oc2cc(O)cc(O)c12	–	–	–	–	–	–	–	–	inactive	inactive	–
